Reference: ChEMBL document CHEMBL1142298, “Synthesis and dopamine receptor affinities of N-alkyl-11-hydroxy-2-methoxynoraporphines: N-alkyl substituents determine D1 versus D2 receptor selectivity” (J Med Chem, 2008)
pKi: −log10 of the molar value.

Key:
D(1A) dopamine receptor = D(1A) dopamine receptor (Rattus norvegicus, UniProt P18901); experiment: Displacement of [3H]SCH-23390 from dopamine D1 receptor in rat striatum
Summary of the method: (§1)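 Competitive radioligand binding on membrane homogenates prepared from rat striatum tissue, following a previously published procedure.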

D(2) dopamine receptor = D(2) dopamine receptor (Rattus norvegicus, UniProt P61169); experiment: Displacement of [3H]neomonapride from dopamine D2 receptor in rat striatum; summary of the method: as §1
D(2) dopamine receptor, sequence (P61169 whole entry): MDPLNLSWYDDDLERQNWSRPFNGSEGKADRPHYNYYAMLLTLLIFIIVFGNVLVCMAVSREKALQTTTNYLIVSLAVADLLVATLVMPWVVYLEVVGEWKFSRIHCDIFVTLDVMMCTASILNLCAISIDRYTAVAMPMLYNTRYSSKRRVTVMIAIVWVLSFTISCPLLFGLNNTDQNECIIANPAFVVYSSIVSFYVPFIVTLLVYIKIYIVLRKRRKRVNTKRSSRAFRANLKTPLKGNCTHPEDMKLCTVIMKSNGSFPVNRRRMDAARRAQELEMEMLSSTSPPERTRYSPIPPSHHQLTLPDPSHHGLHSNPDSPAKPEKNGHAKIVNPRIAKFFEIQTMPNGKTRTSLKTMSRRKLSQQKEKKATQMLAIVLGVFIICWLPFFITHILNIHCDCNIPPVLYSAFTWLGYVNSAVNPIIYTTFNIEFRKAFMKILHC

Rattus norvegicus = organism: Rattus norvegicus; experiment: Selectivity ratio of rat dopamine D2 receptor to rat dopamine D1 receptor

D(1A) dopamine receptor, sequence (P18901 whole entry): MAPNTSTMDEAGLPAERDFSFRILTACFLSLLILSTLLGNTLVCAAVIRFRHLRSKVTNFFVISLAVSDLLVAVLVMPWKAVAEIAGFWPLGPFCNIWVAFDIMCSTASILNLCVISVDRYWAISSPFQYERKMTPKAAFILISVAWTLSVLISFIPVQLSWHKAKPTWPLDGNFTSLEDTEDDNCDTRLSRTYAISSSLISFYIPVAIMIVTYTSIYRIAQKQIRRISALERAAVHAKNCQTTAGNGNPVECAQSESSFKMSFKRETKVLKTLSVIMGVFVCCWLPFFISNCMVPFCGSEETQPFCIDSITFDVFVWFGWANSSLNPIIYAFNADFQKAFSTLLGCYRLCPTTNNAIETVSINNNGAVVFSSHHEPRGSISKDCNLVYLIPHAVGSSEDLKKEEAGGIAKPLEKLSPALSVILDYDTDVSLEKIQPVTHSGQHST

SMILES	pKi (D(1A) dopamine receptor)	pKi (D(2) dopamine receptor)	Ratio Ki (Rattus norvegicus)
COc1cc2c3c(c1)-c1c(ccc(O)c1O)C[C@H]3N(C)CC2	< 5.00	8.46	> 2860
COc1cc2c3c(c1)-c1c(O)cccc1C[C@H]3N(C)CC2	7.34	6.63	0.19
CCCCN1CCc2cc(OC)cc3c2[C@H]1Cc1cccc(O)c1-3	< 5.00	< 5.00	–
CN1CCc2cccc3c2[C@H]1Cc1cccc(O)c1-3	7.58	6.97	0.24
CCCN1CCc2cc(OC)cc3c2[C@H]1Cc1ccc(O)c(O)c1-3	5.19	8.89	4860
CCN1CCc2cc(OC)cc3c2[C@H]1Cc1cccc(O)c1-3	6.89	7.55	4.6
